Experimental data reported in ChEMBL document CHEMBL4680131, “Fangchinoline derivatives induce cell cycle arrest and apoptosis in human leukemia cell lines via suppression of the PI3K/AKT and MAPK signaling pathway” (Eur J Med Chem, 2020).
Active and inactive are the calls of the source. The calls are words filed in the database; no cut-off is given here.

Tests used:
[1] = system: MCF7; assay: Potency index, ratio of vincristine IC50 to test compound IC50 for human MCF-7 cells; format: functional
[2] = system: HEL; assay: Induction of cell cycle arrest in human HEL cells assessed as up regulation of p21 incubated for 1 hr by Western blot analysis; format: functional, cell-based
Summary of the method: (§1)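 HEL cells were lysed in RIPA after compound or DMSO treatment. Lysates were run on 10% SDS-PAGE, transferred to PVDF and blocked in 5% BSA for 1 h. Blots were probed overnight at 4 °C with antibodies to PARP, caspase-3, caspase-9, c-MYC or p21, then HRP secondary for 2 h, and detected by ECL. β-actin served as loading control.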

[3] = system: MCF7; assay: Potency index, ratio of fangchinoline IC50 to test compound IC50 for human MCF-7 cells; format: functional
[4] = system: HEL; assay: Induction of apoptosis in human HEL cells assessed as viable cells by Annexin-V/propidium iodide staining-based flow cytometric analysis (reference value: 96.62%); format: functional
[5] = system: HEL; assay: Potency index, ratio of fangchinoline IC50 to test compound IC50 for human HEL cells; format: functional
[6] = system: HEL; assay: Induction of apoptosis in human HEL cells assessed as increase in caspase 3 cleavage by Western blot analysis; format: functional, cell-based; summary of the method: as §1
[7] = Inhibition of AKT (unknown origin) by ELISA assay; set-up: species or system Homo sapiens
Summary of the method: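 Akt kinase activity kit run per the manufacturer's protocol. Akt source was lysate of compound-treated human leukemia HEL cells, purified on a Mono Q anion-exchange column before the kinase measurement. HEL cells were grown in RPMI with 5% FBS at 37 °C and 5% CO2. The value is reported as an IC50.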

[8] = system: MDA-MB-231; assay: Potency index, ratio of fangchinoline IC50 to test compound IC50 for human MDA-MB-231 cells; format: functional
[9] = system: MCF7; assay: Cytotoxicity against human MCF-7 cells assessed as reduction in cell viability incubated for 48 hrs by MTT assay; format: functional, cell-based; details: MCF7, 48 h
Summary of the method: (§2)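 MTT viability after 48 h exposure. Cells (1×10^4/well) were allowed 24 h at 37 °C before dosing. Leukemia lines were grown in RPMI and breast lines in high-glucose DMEM, each with 5% FBS under 5% CO2. MTT was added for 4 h, formazan dissolved in DMSO, and absorbance read at 490 nm. Triplicate wells; values averaged over at least 3 independent experiments.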

[10] = system: MDA-MB-231; assay: Potency index, ratio of vincristine IC50 to test compound IC50 for human MDA-MB-231 cells; format: functional
[11] = system: HEL; assay: Induction of apoptosis in human HEL cells assessed as increase in JNK phosphorylation at 2.5 uM after 8 hrs by Western blot analysis; format: functional, cell-based
Summary of the method: (§3)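 HEL cells were treated with 2.5 µM for 8 h, with DMSO as control. RIPA lysates were run on 10% SDS-PAGE and transferred to PVDF. Blots were blocked in 5% BSA, incubated overnight at 4 °C with antibodies to total and phospho Akt, ERK and JNK, then HRP secondary, and detected by ECL. Bands were normalized to β-actin; means ± SD of triplicates in three independent runs; t-test.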

[12] = system: HEL; assay: Induction of apoptosis in human HEL cells assessed as late apoptotic cells by Annexin-V/propidium iodide staining-based flow cytometric analysis (reference value: 0.76%); format: functional
[13] = system: HEL; assay: Induction of apoptosis in human HEL cells assessed as necrotic cells by Annexin-V/propidium iodide staining-based flow cytometric analysis (reference value: 0.34%); format: functional
[14] = system: HEL; assay: Induction of apoptosis in human HEL cells assessed as increase in caspase 9 cleavage by Western blot analysis; format: functional, cell-based; summary of the method: as §1
[15] = system: HEL; assay: Induction of cell cycle arrest in human HEL cells assessed as accumulation of cells at G0/G1 phase measured after 1 hrs by flow cytometry; format: functional, cell-based
Summary of the method: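 HEL cells (2×10^5/well) were given DMSO or compound, then fixed in ice-cold 70% ethanol at 4 °C overnight and washed in PBS. Cells were stained 1 h at 37 °C in the dark with PBS containing 50 µg/mL PI and 100 µg/mL RNase. DNA content was analyzed by flow cytometry.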

[16] = system: MDA-MB-231; assay: Cytotoxicity against human MDA-MB-231 cells assessed as reduction in cell viability incubated for 48 hrs by MTT assay; format: functional, cell-based; details: MDA-MB-231, 48 h; summary of the method: as §2
[17] = system: K562; assay: Cytotoxicity against human K562 cells assessed as reduction in cell viability incubated for 48 hrs by MTT assay; format: functional, cell-based; details: K562, 48 h; summary of the method: as §2
[18] = system: HEL; assay: Inhibition of Akt in human HEL cells assessed as PI3K/AKT phosphorylation at 2.5 uM after 8 hrs by Western blot analysis; format: cell-based; summary of the method: as §3
[19] = system: HEL; assay: Antiproliferative activity against human HEL cells assessed as reduction in cell viability at 0.5 to 2 uM by MTT assay; format: functional, cell-based; details: dose 0.5-2 µM, time 12.0 hrs, TDE = time-dependent effect
Summary of the method: (§4)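 HEL cells were kept in RPMI with 5% FBS at 37 °C and 5% CO2. They were seeded at 1×10^4/well and given 24 h before dosing. Exposure ran 12, 24, 36, 48 or 72 h, then MTT was added for 4 h, formazan dissolved in DMSO, and absorbance read at 490 nm. Triplicate wells, repeated at least three times.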

[20] = system: HEL; assay: Potency index, ratio of vincristine IC50 to test compound IC50 for human HEL cells; format: functional
[21] = system: HEL; assay: Induction of apoptosis in human HEL cells assessed as increase in PARP cleavage by Western blot analysis; format: functional, cell-based; summary of the method: as §1
[22] = system: HEL; assay: Inhibition of ERK phosphorylation in human HEL cells at 2.5 uM after 8 hrs by Western blot analysis; format: cell-based; summary of the method: as §3
[23] = system: HEL; assay: Cytotoxicity against human HEL cells assessed as reduction in cell viability incubated for 48 hrs by MTT assay; format: functional, cell-based; summary of the method: as §2
[24] = system: HEL; assay: Induction of apoptosis in human HEL cells assessed as early apoptotic cells by Annexin-V/propidium iodide staining-based flow cytometric analysis (reference value: 2.26%); format: functional
[25] = system: HEL; assay: Antiproliferative activity against human HEL cells assessed as reduction in cell viability incubated for 12 to 72 hrs by MTT assay; format: functional, cell-based; details: dose 0.5-2 µM, time 12-72 hrs; summary of the method: as §4
[26] = system: HEL; assay: Induction of cell cycle arrest in human HEL cells assessed as down regulation of cMyc incubated for 1 hr by Western blot analysis; format: functional, cell-based; summary of the method: as §1

- IC50 [7]: 550 nM
Structure (SMILES): COc1ccc2cc1Oc1ccc(cc1)C[C@H]1c3cc(c(OC)cc3CCN1C)Oc1c(OC(=O)C3CCCS3)c(OC)cc3c1[C@H](C2)N(C)CC3 (stereo partly specified)
- Ratio IC50 [1]: 10
- Activity [2]: Active
- Ratio IC50 [3]: 9
- Activity [4]: 48.12%
- Ratio IC50 [5]: 15
- Activity [6]: Active
- Ratio IC50 [8]: 36
- IC50 [9]: 4010 nM
- Ratio IC50 [10]: 10
- Activity [11]: Active
- Activity [12]: 27.92%
- Activity [13]: 3.38%
- Activity [14]: Active
- Activity [15]: Active
- IC50 [16]: 1600 nM
- IC50 [17]: 1530 nM
- inhibition [18]: Active
- Activity [19]: Tde
- Ratio IC50 [20]: 10
- Activity [21]: Active
- inhibition [22]: Active
- IC50 [23]: 1520 nM
- Activity [24]: 19.97%
- Activity [25]: Dose-dependent effect
- Activity [26]: Active
